Measurements taken from ChEMBL document CHEMBL1944580, “Synthesis of novel sulfonamide-1,2,4-triazoles, 1,3,4-thiadiazoles and 1,3,4-oxadiazoles, as potential antibacterial and antifungal agents. Biological evaluation and conformational analysis studies” (2012).
≈ marks a conversion by molar mass, not a printed value.

Legend:
Escherichia coli [1] = assay: Antibacterial activity against Escherichia coli ATCC 35210 treated for 24 hrs followed by sub-cultivated for 72 hrs by micro dilution method; assay type: functional
How it was run: (§1)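 2 µl from each well was serially subcultured into 100 µl fresh broth per well and incubated a further 72 h. MBC is the lowest concentration with no visible growth, taken as 99.5% killing of the original inoculum. Streptomycin and ampicillin were the positive controls.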

Enterobacter cloacae [2] = assay: Antibacterial activity against Enterobacter cloacae human isolate after 24 hrs by micro dilution method; assay type: functional
How it was run: (§2)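 Microdilution MIC in 96-well plates. Bacterial suspensions adjusted in sterile saline to 1.0 × 10^5 CFU/ml, giving 1.0 × 10^4 cfu per well in LB broth. Compounds tested at up to 1 mg/ml. Plates incubated 24 h. MIC taken as the lowest concentration with no visible growth under a binocular microscope. OD at 655 nm was also read against a blank and the positive control. Streptomycin and ampicillin were the positive controls.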

Fulvia fulva [3] = assay: Antifungal activity against Fulvia fulva treated for 72 hrs followed by sub-cultivated for 5 days by serial dilution method; assay type: functional
How it was run: (§3)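 MFC obtained after the 72 h, 28 °C malt-broth microdilution (spore inoculum about 1.0 × 10^5 per well, compounds from 1 mg/ml DMSO). 2 µl was serially subcultured into 100 µl broth per well and incubated a further 5 days at 28 °C. MFC is the lowest concentration with no visible growth, taken as 99.5% killing of the original inoculum.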

Bacillus cereus [4] = assay: Antibacterial activity against Bacillus cereus clinical isolate after 24 hrs by micro dilution method; assay type: functional; how it was run: as §2
Talaromyces funiculosus [5] = assay: Antifungal activity against Penicillium funiculosum ATCC 36839 treated for 72 hrs followed by sub-cultivated for 5 days by serial dilution method; assay type: functional; how it was run: as §3
Bacillus cereus [6] = assay: Antibacterial activity against Bacillus cereus clinical isolate treated for 24 hrs followed by sub-cultivated for 72 hrs by micro dilution method; assay type: functional; how it was run: as §1
Staphylococcus aureus [7] = assay: Antibacterial activity against Staphylococcus aureus ATCC 6538 after 24 hrs by micro dilution method; assay type: functional; details: ATCC 6538, 24 h; how it was run: as §2
Salmonella typhimurium [8] = assay: Antibacterial activity against Salmonella Typhimurium ATCC 13311 treated for 24 hrs followed by sub-cultivated for 72 hrs by micro dilution method; assay type: functional, Salmonella enterica subsp. enterica serovar Typhimurium; details: Salmonella enterica; how it was run: as §1
Aspergillus versicolor [9] = assay: Antifungal activity against Aspergillus versicolor ATCC 11730 after 72 hrs by serial dilution method; assay type: functional; details: ATCC 11730, 72 h
How it was run: (§4)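 Modified microdilution MIC. Spores were washed from malt agar cultures with sterile 0.85% saline containing 0.1% Tween 80 and adjusted to about 1.0 × 10^5 per 100 µl well in malt broth. Compounds were dissolved in DMSO (1 mg/ml). Plates incubated 72 h at 28 °C. MIC is the lowest concentration with no visible growth under a binocular microscope. Bifonazole and ketoconazole were the references.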

Aspergillus versicolor [10] = assay: Antifungal activity against Aspergillus versicolor ATCC 11730 treated for 72 hrs followed by sub-cultivated for 5 days by serial dilution method; assay type: functional; how it was run: as §3
Staphylococcus aureus [11] = assay: Antibacterial activity against Staphylococcus aureus ATCC 6538 treated for 24 hrs followed by sub-cultivated for 72 hrs by micro dilution method; assay type: functional; how it was run: as §1
Trichoderma viride [12] = assay: Antifungal activity against Trichoderma viride IAM 5061 after 72 hrs by serial dilution method; assay type: functional; details: IAM 5061, 72 h; how it was run: as §4
Aspergillus flavus [13] = assay: Antifungal activity against Aspergillus flavus ATCC 9643 treated for 72 hrs followed by sub-cultivated for 5 days by serial dilution method; assay type: functional; how it was run: as §3
Listeria monocytogenes [14] = assay: Antibacterial activity against Listeria monocytogenes NCTC 7973 after 24 hrs by micro dilution method; assay type: functional; details: NCTC 7973, 24 h; how it was run: as §2
Aspergillus fumigatus [15] = assay: Antifungal activity against Aspergillus fumigatus human isolate treated for 72 hrs followed by sub-cultivated for 5 days by serial dilution method; assay type: functional; how it was run: as §3
Enterobacter cloacae [16] = assay: Antibacterial activity against Enterobacter cloacae human isolate treated for 24 hrs followed by sub-cultivated for 72 hrs by micro dilution method; assay type: functional; how it was run: as §1
Escherichia coli [17] = assay: Antibacterial activity against Escherichia coli ATCC 35210 after 24 hrs by micro dilution method; assay type: functional; details: ATCC 35210, 24 h; how it was run: as §2
Micrococcus flavus [18] = assay: Antibacterial activity against Micrococcus flavus ATCC 10240 treated for 24 hrs followed by sub-cultivated for 72 hrs by micro dilution method; assay type: functional; how it was run: as §1
Talaromyces funiculosus [19] = assay: Antifungal activity against Penicillium funiculosum ATCC 36839 after 72 hrs by serial dilution method; assay type: functional; details: ATCC 36839, 72 h; how it was run: as §4
Penicillium ochrochloron [20] = assay: Antifungal activity against Penicillium ochrochloron ATCC 9112 treated for 72 hrs followed by sub-cultivated for 5 days by serial dilution method; assay type: functional; how it was run: as §3
Trichoderma viride [21] = assay: Antifungal activity against Trichoderma viride IAM 5061 treated for 72 hrs followed by sub-cultivated for 5 days by serial dilution method; assay type: functional; how it was run: as §3
Salmonella typhimurium [22] = assay: Antibacterial activity against Salmonella Typhimurium ATCC 13311 after 24 hrs by micro dilution method; assay type: functional, Salmonella enterica subsp. enterica serovar Typhimurium; details: Salmonella enterica, ATCC 13311, 24 h; how it was run: as §2
Penicillium ochrochloron [23] = assay: Antifungal activity against Penicillium ochrochloron ATCC 9112 after 72 hrs by serial dilution method; assay type: functional; details: ATCC 9112, 72 h; how it was run: as §4
Aspergillus niger [24] = assay: Antifungal activity against Aspergillus niger ATCC 6275 after 72 hrs by serial dilution method; assay type: functional; details: ATCC 6275, 72 h; how it was run: as §4
Pseudomonas aeruginosa [25] = assay: Antibacterial activity against Pseudomonas aeruginosa ATCC 27853 treated for 24 hrs followed by sub-cultivated for 72 hrs by micro dilution method; assay type: functional; how it was run: as §1
Micrococcus flavus [26] = assay: Antibacterial activity against Micrococcus flavus ATCC 10240 after 24 hrs by micro dilution method; assay type: functional; details: ATCC 10240, 24 h; how it was run: as §2
Aspergillus flavus [27] = assay: Antifungal activity against Aspergillus flavus ATCC 9643 after 72 hrs by serial dilution method; assay type: functional; details: ATCC 9643, 72 h; how it was run: as §4
Pseudomonas aeruginosa [28] = assay: Antibacterial activity against Pseudomonas aeruginosa ATCC 27853 after 24 hrs by micro dilution method; assay type: functional; details: ATCC 27853, 24 h; how it was run: as §2
Fulvia fulva [29] = assay: Antifungal activity against Fulvia fulva after 72 hrs by serial dilution method; assay type: functional; how it was run: as §4
Aspergillus niger [30] = assay: Antifungal activity against Aspergillus niger ATCC 6275 treated for 72 hrs followed by sub-cultivated for 5 days by serial dilution method; assay type: functional; how it was run: as §3
Listeria monocytogenes [31] = assay: Antibacterial activity against Listeria monocytogenes NCTC 7973 treated for 24 hrs followed by sub-cultivated for 72 hrs by micro dilution method; assay type: functional; how it was run: as §1
Aspergillus fumigatus [32] = assay: Antifungal activity against Aspergillus fumigatus human isolate after 72 hrs by serial dilution method; assay type: functional; how it was run: as §4

Compound	MBC (Escherichia coli [1])	MIC (Enterobacter cloacae [2])	MFC (Fulvia fulva [3])	MIC (Bacillus cereus [4])	MFC (Talaromyces funiculosus [5])	MBC (Bacillus cereus [6])	MIC (Staphylococcus aureus [7])	MBC (Salmonella typhimurium [8])	MIC (Aspergillus versicolor [9])	MFC (Aspergillus versicolor [10])	MBC (Staphylococcus aureus [11])	MIC (Trichoderma viride [12])	MFC (Aspergillus flavus [13])	MIC (Listeria monocytogenes [14])	MFC (Aspergillus fumigatus [15])	MBC (Enterobacter cloacae [16])	MIC (Escherichia coli [17])	MBC (Micrococcus flavus [18])	MIC (Talaromyces funiculosus [19])	MFC (Penicillium ochrochloron [20])	also measured
CCCCn1c(Cc2cc(OC)c(OC)cc2S(=O)(=O)N(C)C)n[nH]c1=S	480 µM (≈ 199 µg/mL)	240 µM (≈ 99.5 µg/mL)	240 µM (≈ 99.5 µg/mL)	240 µM (≈ 99.5 µg/mL)	240 µM (≈ 99.5 µg/mL)	480 µM (≈ 199 µg/mL)	240 µM (≈ 99.5 µg/mL)	240 µM (≈ 99.5 µg/mL)	240 µM (≈ 99.5 µg/mL)	480 µM (≈ 199 µg/mL)	480 µM (≈ 199 µg/mL)	60 µM (≈ 24.9 µg/mL)	240 µM (≈ 99.5 µg/mL)	240 µM (≈ 99.5 µg/mL)	240 µM (≈ 99.5 µg/mL)	240 µM (≈ 99.5 µg/mL)	480 µM (≈ 199 µg/mL)	480 µM (≈ 199 µg/mL)	120 µM (≈ 49.7 µg/mL)	480 µM (≈ 199 µg/mL)	MFC (Trichoderma viride [21]): 120 µM (≈ 49.7 µg/mL); MIC (Salmonella typhimurium [22]): 240 µM (≈ 99.5 µg/mL); MIC (Penicillium ochrochloron [23]): 120 µM (≈ 49.7 µg/mL); MIC (Aspergillus niger [24]): 60 µM (≈ 24.9 µg/mL); MBC (Pseudomonas aeruginosa [25]): 480 µM (≈ 199 µg/mL); MIC (Micrococcus flavus [26]): 240 µM (≈ 99.5 µg/mL); MIC (Aspergillus flavus [27]): 60 µM (≈ 24.9 µg/mL); MIC (Pseudomonas aeruginosa [28]): 480 µM (≈ 199 µg/mL); MIC (Fulvia fulva [29]): 120 µM (≈ 49.7 µg/mL); MFC (Aspergillus niger [30]): 120 µM (≈ 49.7 µg/mL); MBC (Listeria monocytogenes [31]): 240 µM (≈ 99.5 µg/mL); MIC (Aspergillus fumigatus [32]): 120 µM (≈ 49.7 µg/mL)
CC1(C)S[C@@H]2[C@H](NC(=O)[C@H](N)c3ccccc3)C(=O)N2[C@H]1C(=O)O [AMPICILLIN]	740 µM (≈ 259 µg/mL)	370 µM (≈ 129 µg/mL)	–	250 µM (≈ 87.4 µg/mL)	–	370 µM (≈ 129 µg/mL)	250 µM (≈ 87.4 µg/mL)	490 µM (≈ 171 µg/mL)	–	–	370 µM (≈ 129 µg/mL)	–	–	370 µM (≈ 129 µg/mL)	–	490 µM (≈ 171 µg/mL)	370 µM (≈ 129 µg/mL)	370 µM (≈ 129 µg/mL)	–	–	MIC (Salmonella typhimurium [22]): 250 µM (≈ 87.4 µg/mL); MBC (Pseudomonas aeruginosa [25]): 1240 µM (≈ 433 µg/mL); MIC (Micrococcus flavus [26]): 250 µM (≈ 87.4 µg/mL); MIC (Pseudomonas aeruginosa [28]): 740 µM (≈ 259 µg/mL); MBC (Listeria monocytogenes [31]): 490 µM (≈ 171 µg/mL)
c1ccc(-c2ccc(C(c3ccccc3)n3ccnc3)cc2)cc1 (stereo unspecified) [BIFONAZOLE]	–	–	640 µM (≈ 199 µg/mL)	–	800 µM (≈ 248 µg/mL)	–	–	–	320 µM (≈ 99.3 µg/mL)	640 µM (≈ 199 µg/mL)	–	640 µM (≈ 199 µg/mL)	640 µM (≈ 199 µg/mL)	–	640 µM (≈ 199 µg/mL)	–	–	–	640 µM (≈ 199 µg/mL)	640 µM (≈ 199 µg/mL)	MFC (Trichoderma viride [21]): 800 µM (≈ 248 µg/mL); MIC (Penicillium ochrochloron [23]): 480 µM (≈ 149 µg/mL); MIC (Aspergillus niger [24]): 480 µM (≈ 149 µg/mL); MIC (Aspergillus flavus [27]): 480 µM (≈ 149 µg/mL); MIC (Fulvia fulva [29]): 320 µM (≈ 99.3 µg/mL); MFC (Aspergillus niger [30]): 640 µM (≈ 199 µg/mL); MIC (Aspergillus fumigatus [32]): 480 µM (≈ 149 µg/mL)
CC(=O)N1CCN(c2ccc(OCC3COC(Cn4ccnc4)(c4ccc(Cl)cc4Cl)O3)cc2)CC1 (stereo unspecified) [KETOCONAZOLE]	–	–	950 µM (≈ 505 µg/mL)	–	950 µM (≈ 505 µg/mL)	–	–	–	380 µM (≈ 202 µg/mL)	950 µM (≈ 505 µg/mL)	–	4750 µM (≈ 2520 µg/mL)	3800 µM (≈ 2020 µg/mL)	–	950 µM (≈ 505 µg/mL)	–	–	–	380 µM (≈ 202 µg/mL)	3800 µM (≈ 2020 µg/mL)	MFC (Trichoderma viride [21]): 5700 µM (≈ 3030 µg/mL); MIC (Penicillium ochrochloron [23]): 3800 µM (≈ 2020 µg/mL); MIC (Aspergillus niger [24]): 380 µM (≈ 202 µg/mL); MIC (Aspergillus flavus [27]): 2850 µM (≈ 1510 µg/mL); MIC (Fulvia fulva [29]): 380 µM (≈ 202 µg/mL); MFC (Aspergillus niger [30]): 950 µM (≈ 505 µg/mL); MIC (Aspergillus fumigatus [32]): 380 µM (≈ 202 µg/mL)
CN[C@@H]1[C@H](O[C@H]2[C@H](O[C@H]3[C@H](O)[C@@H](O)[C@H](N=C(N)N)[C@@H](O)[C@@H]3N=C(N)N)O[C@@H](C)[C@]2(O)C=O)O[C@@H](CO)[C@H](O)[C@H]1O [STREPTOMYCIN]	520 µM (≈ 302 µg/mL)	170 µM (≈ 98.9 µg/mL)	–	90 µM (≈ 52.3 µg/mL)	–	170 µM (≈ 98.9 µg/mL)	40 µM (≈ 23.3 µg/mL)	340 µM (≈ 198 µg/mL)	–	–	90 µM (≈ 52.3 µg/mL)	–	–	170 µM (≈ 98.9 µg/mL)	–	340 µM (≈ 198 µg/mL)	260 µM (≈ 151 µg/mL)	340 µM (≈ 198 µg/mL)	–	–	MIC (Salmonella typhimurium [22]): 170 µM (≈ 98.9 µg/mL); MBC (Pseudomonas aeruginosa [25]): 340 µM (≈ 198 µg/mL); MIC (Micrococcus flavus [26]): 170 µM (≈ 98.9 µg/mL); MIC (Pseudomonas aeruginosa [28]): 170 µM (≈ 98.9 µg/mL); MBC (Listeria monocytogenes [31]): 340 µM (≈ 198 µg/mL)
